Reference: ChEMBL document CHEMBL1143818, “Prevention of brain injury by the nonbacteriolytic antibiotic daptomycin in experimental pneumococcal meningitis” (2007)
In brackets after ≈: the same amount, converted by molar mass. Activity calls are given as the source filed them. The rule behind the calls is not given here.

Columns and labels:
Streptococcus pneumoniae [1] = assay: Antimicrobial activity against Streptococcus pneumoniae infected Wistar rat CSF assessed as decrease in bacterial titer at 50 mg/kg, sc after 2 hrs; type: functional; conditions: route subcutaneous
How it was run: (§1)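 Eleven-day-old Wistar rats infected intracisternally with 1.3 × 104 ± 0.5 × 10^4 CFU of S. pneumoniae serotype 3 clinical isolate in 10 μl saline. Single s.c. antibiotic dose started 18 h post-infection. CSF taken by cisterna magna puncture before therapy and at 20 h and 24 h post-infection. CFU counted by plating serial dilutions of 10 μl CSF on blood agar (detection limit 10^3 CFU/ml).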

Streptococcus pneumoniae [2] = assay: Antibacterial activity against Streptococcus pneumoniae serotype 3; type: functional
How it was run: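 MIC by gradient-strip diffusion (Etest) on blood agar plates inoculated with the study's serotype 3 clinical isolate, run per manufacturer's recommendations. Reference strain ATCC 49619 was tested in parallel. Result read as MIC in mg/liter.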

Streptococcus pneumoniae [3] = assay: Antibacterial activity against Streptococcus pneumoniae ATCC 49619; type: functional
How it was run: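 MIC by antibiotic gradient strip (Etest) on blood agar plates inoculated with the strain, per manufacturer's recommendations; reference strain tested in parallel with the serotype 3 clinical isolate.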

Rattus norvegicus [4] = assay: Effect on TNFalpha level in Streptococcus pneumoniae infected Wistar rat CSF at 50 mg/kg, sc after 2 to 6 hrs y ELISA; type: functional; conditions: route subcutaneous
How it was run: (§2)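 Infant Wistar rats (11 days old) infected intracisternally with S. pneumoniae serotype 3 (1.3 × 104 ± 0.5 × 10^4 CFU). Single s.c. antibiotic dose given 18 h post-infection. CSF sampled by intracisternal puncture 2 and 6 h after dosing and at 24 h post-infection. Samples spun 5 min at 13,000 rpm, 4°C to remove bacteria and leukocytes, diluted 20-fold, then assayed for rat TNF-α by ELISA (detection limit <5 pg/ml).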

Rattus norvegicus [5] = assay: Decrease in TNFalpha level in Streptococcus pneumoniae infected Wistar rat CSF at 50 mg/kg, sc after 24 hrs by ELISA; type: functional; conditions: route subcutaneous; how it was run: as §2
Streptococcus pneumoniae [6] = assay: Effect on Streptococcus pneumoniae infection induced elevation of MMP9 level in Wistar rat CSF assessed as MMP-9/MMP-2 index at 50 mg/kg, sc after 20 hrs by gel zymography; type: functional; conditions: route subcutaneous
How it was run: (§3)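 Intracisternally infected 11-day-old Wistar rats (S. pneumoniae serotype 3) dosed s.c. from 18 h. CSF sampled at 20, 24 or 40 h post-infection. 3 μl CSF run on nonreducing 10% SDS-PAGE containing 1% gelatin. Gels washed 1 h in 2.5% Triton X-100, incubated 18 h at 37°C (50 mM NaCl, 10 mM CaCl2, 50 mM Tris, pH 7.6), Coomassie stained. Lysis zones at 92 and 72 kDa measured by densitometry and reported as MMP-9/MMP-2 ratio. Uninfected saline-injected rats served as controls.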

Streptococcus pneumoniae [7] = assay: Effect on Streptococcus pneumoniae infection induced elevation of MMP9 level in Wistar rat CSF assessed as MMP-9/MMP-2 index at 50 mg/kg, sc after 24 hrs by gel zymography; type: functional; conditions: route subcutaneous; how it was run: as §3
Streptococcus pneumoniae [8] = assay: Effect on Streptococcus pneumoniae infection induced elevation of MMP9 level in Wistar rat CSF assessed as MMP-9/MMP-2 index at 50 mg/kg, sc after 40 hrs by gel zymography; type: functional; conditions: route subcutaneous; how it was run: as §3
Streptococcus pneumoniae [9] = assay: Effect on Streptococcus pneumoniae infection induced brain injury in Wistar rat hippocampal dentate gyrus assessed as number of apoptotic cells at 50 mg/kg, sc after 24 hrs; type: functional; conditions: route subcutaneous
How it was run: (§4)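 Following intracisternal pneumococcal infection and s.c. dosing from 18 h, brains were taken at 20, 24 or 40 h after PFA perfusion. Cells with fragmented bodies or condensed nuclei were counted blind in three ×400 fields in each of the four dentate gyrus blades. Counts averaged over twelve coronal sections per animal. Uninfected rats served as controls.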

Streptococcus pneumoniae [10] = assay: Effect on Streptococcus pneumoniae infection induced brain injury in Wistar rat hippocampal dentate gyrus assessed as number of apoptotic cells at 50 mg/kg, sc after 40 hrs; type: functional; conditions: route subcutaneous; how it was run: as §4
Streptococcus pneumoniae [11] = assay: Antimicrobial activity against Streptococcus pneumoniae infected Wistar rat CSF assessed as decrease in bacterial titer at 50 mg/kg, sc after 6 hrs; type: functional, organism-based; design: dose 50 mg/kg; how it was run: as §1
Streptococcus pneumoniae [12] = assay: Effect on Streptococcus pneumoniae infection induced brain injury in Wistar rat hippocampal dentate gyrus assessed as number of apoptotic cells at 50 mg/kg, sc after 20 hrs; type: functional; conditions: route subcutaneous; how it was run: as §4
Rattus norvegicus [13] = assay: Effect on TNFalpha level in Streptococcus pneumoniae infected Wistar rat CSF at 100 mg/kg, sc after 2 to 6 hrs y ELISA; type: functional; conditions: route subcutaneous; how it was run: as §2
Rattus norvegicus [14] = assay: Decrease on TNFalpha level in Streptococcus pneumoniae infected Wistar rat CSF at 100 mg/kg, sc after 24 hrs by ELISA; type: functional; conditions: route subcutaneous; how it was run: as §2
Streptococcus pneumoniae [15] = assay: Antimicrobial activity against Streptococcus pneumoniae infected Wistar rat CSF assessed as decrease in bacterial titer at 100 mg/kg, sc after 2 hrs; type: functional; conditions: route subcutaneous; how it was run: as §1

| SMILES | Log10 cfu (Streptococcus pneumoniae [1]) | MIC (Streptococcus pneumoniae [2]) | MIC (Streptococcus pneumoniae [3]) | Activity (Rattus norvegicus [4]) | Activity (Rattus norvegicus [5]) | Ratio (Streptococcus pneumoniae [6]) | Ratio (Streptococcus pneumoniae [7]) | Ratio (Streptococcus pneumoniae [8]) | Activity (Streptococcus pneumoniae [9]) | Activity (Streptococcus pneumoniae [10]) | Activity (Streptococcus pneumoniae [11]) | Activity (Streptococcus pneumoniae [12]) | Activity (Rattus norvegicus [13]) | Activity (Rattus norvegicus [14]) | Log10 cfu (Streptococcus pneumoniae [15]) |
| --- | --- | --- | --- | --- | --- | --- | --- | --- | --- | --- | --- | --- | --- | --- | --- |
| CCCCCCCCCC(=O)N[C@@H](Cc1c[nH]c2ccccc12)C(=O)N[C@H](CC(N)=O)C(=O)N[C@@H](CC(=O)O)C(=O)N[C@@H]1C(=O)NCC(=O)N[C@@H](CCCN)C(=O)N[C@@H](CC(=O)O)C(=O)N[C@H](C)C(=O)N[C@@H](CC(=O)O)C(=O)NCC(=O)N[C@H](CO)C(=O)N[C@@H]([C@H](C)CC(=O)O)C(=O)N[C@@H](CC(=O)c2ccccc2N)C(=O)O[C@@H]1C | 3.6 /ml | 0.25 µg/mL (≈ 0.154 µM) | 0.38 µg/mL (≈ 0.234 µM) | 3059 pg/mL | 352 pg/mL | 1.6 | 1.2 | 0.6 | 14.9% | 6.1% | Active | 5.5% |  |  |  |
| CO/N=C(\C(=O)N[C@@H]1C(=O)N2C(C(=O)O)=C(CSc3nc(=O)c(O)nn3C)CS[C@H]12)c1csc(N)n1 [CEFTRIAXONE] |  | 0.023 µg/mL (≈ 0.0415 µM) | 0.094 µg/mL (≈ 0.169 µM) |  |  |  |  |  |  |  |  |  | 4578 pg/mL | 249 pg/mL | 6.3 /ml |
